Columns and labels:
B. subtilis ATCC 6633 = test: MIC assay; type: cell-based; settings: B. subtilis ATCC 6633, Gram-positive
In short: (§1)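 Broth microdilution: test compound dissolved in physiological saline, two-fold serially diluted across wells (50 μL broth each). 50 μL bacterial suspension added (1.0 × 10⁶ CFU/mL). Incubation 16 h at 37 °C with constant agitation. MIC read visually together with absorbance at 600 nm. Each sample run in triplicate.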

S. aureus (MDR) = test: MIC assay; type: cell-based; settings: Gram-positive
In short: as §1

E. coli ATCC 25922 = test: MIC assay; type: cell-based; settings: E. coli ATCC 25922, Gram-negative
In short: as §1

E. aerogenes (MDR) = test: MIC assay; type: cell-based; settings: Gram-negative
In short: as §1

A. baumannii (MDR) = test: MIC assay; type: cell-based; settings: Gram-negative
In short: as §1

C. freundii (MDR) = test: MIC assay; type: cell-based; settings: Gram-negative
In short: as §1

[1] = test system: human red blood cells (hRBCs); test: Hemolytic assay; type: cell-based; settings: median hemolytic concentration, 5 % hRBCs, 1 h, 37 °C
In short: (§2)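 Human erythrocytes from heparinised blood, washed three times in PBS (centrifuged 1800 rpm, 4 °C, 5 min), used as a 5 % (v/v) suspension. Peptide two-fold dilutions in PBS, final 0.78–50 μM. Incubation 1 h at 37 °C, then 3000 rpm for 5 min; supernatant hemoglobin read at A405. Controls: PBS (0 %) and 1 % Triton X-100 (100 %). Five replicates; HC₅₀ derived as median hemolytic concentration.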

Cytotoxicity assay = type: cell-based, human
In short: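 293T human embryonic kidney cells were seeded and grown 24 h, then exposed for 24 h to a concentration series of test compound in DMEM. CCK-8 reagent was added for 2 h at 37 °C, and absorbance was read at 450 nm. Five replicates per sample.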

all bacteria tested = test: Geometric mean of MICs and selectivity index, all bacteria; type: cell-based; settings: geometric mean of MICs against all bacteria
In short: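 Geometric mean of the broth-microdilution MICs (μM) across all bacterial strains tested. It serves as the denominator of the selectivity index, SI = HC₅₀ (μM) / GM.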

Gram-positive bacteria = test: Geometric mean of MICs and selectivity index, Gram-positive bacteria; type: cell-based; settings: geometric mean of MICs
Gram-negative bacteria = test: Geometric mean of MICs and selectivity index, Gram-negative bacteria; type: cell-based; settings: geometric mean of MICs
Hemolytic assay = type: cell-based, human
In short: as §2

Plasma stability by HPLC = type: in vitro ADME; settings: human, human plasma 25 % (v/v)
In short: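 An 8 mM aqueous stock of peptide (1 mL) was added to 3 mL of 25 % (v/v) human plasma and incubated at 37 °C with agitation, sampling from 0–48 h and up to 14 days. Each sample was quenched with an equal volume of 90 % acetonitrile/10 % TFA, cooled to 4 °C and spun at 10000 rpm for 10 min. Supernatant was quantified by HPLC against standard curves (0.0625–8 mM). Triplicates.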

[2] = commercially available antimicrobial peptide drug; cited from earlier work

For “Ac-GLFKFLRKFFNFIKR-NH2 [P-γ, Ac-GLFKFLRKFFNFIKR-NH2]”, the MIC (B. subtilis ATCC 6633) was 12.5 µM, the MIC (S. aureus (MDR)) was 50 µM and the MIC (E. coli ATCC 25922) was 12.5 µM. The MIC (E. aerogenes (MDR)) was 50 µM, the MIC (A. baumannii (MDR)) was 12.5 µM and the MIC (C. freundii (MDR)) was 50 µM.
For “Ac-GLFKFLRKFFNKIKR-NH2 [P-β, Ac-GLFKFLRKFFNKIKR-NH2]”, the MIC (B. subtilis ATCC 6633) was 6.25 µM, the MIC (S. aureus (MDR)) was 6.25 µM and the MIC (E. coli ATCC 25922) was 6.25 µM. It also gave an MIC (E. aerogenes (MDR)) of 12.5 µM, an MIC (A. baumannii (MDR)) of 6.25 µM and an MIC (C. freundii (MDR)) of 6.25 µM. For the same substance, the HC50 [1] was 136.69 µM, the CC50 (Cytotoxicity assay) was 28.2 µM and the GMall (all bacteria tested) was 7.02 µM. The “GM+” value (Gram-positive bacteria) was 6.25 µM and the GM- (Gram-negative bacteria) was 7.43 µM.
Work on “Ac-GLRKALRKFANKIKR-NH2 [P-α-05, Ac-GLRKALRKFANKIKR-NH2]” yielded an MIC (B. subtilis ATCC 6633) of 25 µM, an MIC (S. aureus (MDR)) of 50 µM and an MIC (E. coli ATCC 25922) of 50 µM. For the same substance, the MIC (E. aerogenes (MDR)) was 50 µM, the MIC (A. baumannii (MDR)) was 50 µM and the MIC (C. freundii (MDR)) was 50 µM.
With “Ac-GLRKFLRKFFNKIKR-NH2 [P-α, Ac-GLRKFLRKFFNKIKR-NH2]” the MIC (B. subtilis ATCC 6633) was 6.25 µM, the MIC (S. aureus (MDR)) was 6.25 µM and the MIC (E. coli ATCC 25922) was 6.25 µM. The MIC (E. aerogenes (MDR)) was 12.5 µM, the MIC (A. baumannii (MDR)) was 6.25 µM and the MIC (C. freundii (MDR)) was 6.25 µM. For the same substance, the hemolysis at 50 µM (Hemolytic assay) was 1.5%, the GMall (all bacteria tested) was 7.02 µM and the “GM+” value (Gram-positive bacteria) was 6.25 µM. It also gave a GM- (Gram-negative bacteria) of 14.87 µM and a half-life at 2 mM (Plasma stability by HPLC) of 15.3 h.
“Ac-GLRKILRKFINKIKR-NH2 [P-α-03, Ac-GLRKILRKFINKIKR-NH2]” showed an MIC (B. subtilis ATCC 6633) of 3.125 µM, an MIC (S. aureus (MDR)) of 6.25 µM and an MIC (E. coli ATCC 25922) of 3.125 µM. The MIC (E. aerogenes (MDR)) was 12.5 µM, the MIC (A. baumannii (MDR)) was 6.25 µM and the MIC (C. freundii (MDR)) was 6.25 µM.
Substance “Ac-GLRKLLRKFLNKIKR-NH2 [P-α-04, Ac-GLRKLLRKFLNKIKR-NH2]” has an MIC (B. subtilis ATCC 6633) of 3.125 µM, an MIC (S. aureus (MDR)) of 3.125 µM and an MIC (E. coli ATCC 25922) of 3.125 µM. For the same substance, the MIC (E. aerogenes (MDR)) was 6.25 µM, the MIC (A. baumannii (MDR)) was 6.25 µM and the MIC (C. freundii (MDR)) was 3.125 µM. The HC50 [1] was greater than 1000 µM, the CC50 (Cytotoxicity assay) was 193 µM and the GMall (all bacteria tested) was 3.94 µM. The “GM+” value (Gram-positive bacteria) was 3.13 µM, the GM- (Gram-negative bacteria) was 4.42 µM and the half-life at 2 mM (Plasma stability by HPLC) was 17.4 h.
“Ac-GLRKMLRKFMNKIKR-NH2 [P-α-06, Ac-GLRKMLRKFMNKIKR-NH2]” gave an MIC (B. subtilis ATCC 6633) of 6.25 µM, an MIC (S. aureus (MDR)) of 12.5 µM and an MIC (E. coli ATCC 25922) of 12.5 µM. The MIC (E. aerogenes (MDR)) was 25 µM, the MIC (A. baumannii (MDR)) was 12.5 µM and the MIC (C. freundii (MDR)) was 6.25 µM.
“Ac-GLRKVLRKFVNKIKR-NH2 [P-α-01, Ac-GLRKVLRKFVNKIKR-NH2]” showed an MIC (B. subtilis ATCC 6633) of 6.25 µM, an MIC (S. aureus (MDR)) of 25 µM and an MIC (E. coli ATCC 25922) of 12.5 µM. The MIC (E. aerogenes (MDR)) was 50 µM, the MIC (A. baumannii (MDR)) was 12.5 µM and the MIC (C. freundii (MDR)) was 6.25 µM.
“Ac-GLWKWLRKFWNKIKR-NH2 [P-β-02, Ac-GLWKWLRKFWNKIKR-NH2]” showed an MIC (B. subtilis ATCC 6633) of 6.25 µM, an MIC (S. aureus (MDR)) of 25 µM and an MIC (E. coli ATCC 25922) of 12.5 µM. The MIC (E. aerogenes (MDR)) was 25 µM, the MIC (A. baumannii (MDR)) was 12.5 µM and the MIC (C. freundii (MDR)) was 12.5 µM.
In the case of Polymyxin B [reference compound], the MIC (B. subtilis ATCC 6633) is reported as 1.56 µM, the MIC (S. aureus (MDR)) is reported as 25 µM and the MIC (E. coli ATCC 25922) is reported as 0.78 µM. For the same substance, the MIC (A. baumannii (MDR)) was 0.78 µM.
In the case of polymyxin E, the half-life [2] is listed as 0.39 h.

Reference: paper PMC12627342 (Journal of Advanced Research, 2025)
